# Source: ChEMBL document CHEMBL4765483 (J Med Chem, 2021)
# What was measured:
# Conditions in all cases: Cell membrane
# [1] = target: T1, Adenosine receptor A2b (Homo sapiens) (UniProt P29275); assay: Displacement of [3H]DPCPX from human adenosine A2B receptor expressed in HEK293 cell membranes at 1 uM incubated for 30 mins by scintillation counting method
# T1 sequence (whole entry): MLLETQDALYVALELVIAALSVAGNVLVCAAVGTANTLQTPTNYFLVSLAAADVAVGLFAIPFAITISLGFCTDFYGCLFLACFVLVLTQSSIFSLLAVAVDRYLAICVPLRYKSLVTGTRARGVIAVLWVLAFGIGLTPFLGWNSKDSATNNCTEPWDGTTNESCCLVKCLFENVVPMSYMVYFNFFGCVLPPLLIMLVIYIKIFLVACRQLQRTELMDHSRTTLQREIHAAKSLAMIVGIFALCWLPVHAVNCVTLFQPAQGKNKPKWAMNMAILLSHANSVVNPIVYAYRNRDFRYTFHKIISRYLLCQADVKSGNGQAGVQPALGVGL
# [2] = target: T2, Adenosine receptor A3 (Homo sapiens) (UniProt P0DMS8); assay: Displacement of [3H]NECA from adenosine A3 receptor expressed in human HeLa cell membranes at 1 uM incubated for 180 mins by scintillation counting method
# T2 sequence (whole entry): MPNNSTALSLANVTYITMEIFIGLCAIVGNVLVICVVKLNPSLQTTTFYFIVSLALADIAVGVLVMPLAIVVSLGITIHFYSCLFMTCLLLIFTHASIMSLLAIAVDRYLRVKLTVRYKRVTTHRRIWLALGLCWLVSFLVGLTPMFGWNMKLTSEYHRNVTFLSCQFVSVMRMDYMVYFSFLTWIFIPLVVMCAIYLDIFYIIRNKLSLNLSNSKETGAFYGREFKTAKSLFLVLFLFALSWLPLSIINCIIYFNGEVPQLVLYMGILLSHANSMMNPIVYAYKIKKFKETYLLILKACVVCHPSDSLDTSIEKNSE
# How it was run: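 hA3AR in HeLa membranes (3 pmol/mg protein) with 10 nM [3H]NECA (KD 8.7 nM); nonspecific binding with 100 μM R-PIA; incubated 180 min at 25 °C, washed, filtered, radioactivity counted.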
# [3] = target: T3, Adenosine receptor A1 (Homo sapiens) (UniProt P30542); assay: Displacement of [3H]DPCPX from human adenosine A1 receptor expressed in CHO cell membranes at 1 uM incubated for 60 mins by scintillation counting method
# T3 sequence (whole entry): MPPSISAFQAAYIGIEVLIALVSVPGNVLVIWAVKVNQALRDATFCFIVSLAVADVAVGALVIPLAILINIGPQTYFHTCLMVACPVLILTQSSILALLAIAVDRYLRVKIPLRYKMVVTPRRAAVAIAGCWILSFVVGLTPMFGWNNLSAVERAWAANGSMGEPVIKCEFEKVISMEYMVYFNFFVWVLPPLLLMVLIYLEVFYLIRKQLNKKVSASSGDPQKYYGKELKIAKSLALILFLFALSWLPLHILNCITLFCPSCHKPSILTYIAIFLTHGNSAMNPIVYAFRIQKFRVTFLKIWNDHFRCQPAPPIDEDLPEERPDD
# [4] = target: Adenosine receptor A2a (Homo sapiens) (UniProt P29274); assay: Displacement of [3H]ZM2421385 from adenosine A2A receptor expressed in human HeLa cell membranes at 1 uM incubated for 30 mins by scintillation counting method
# Adenosine receptor A2a (Homo sapiens), sequence (P29274 whole entry): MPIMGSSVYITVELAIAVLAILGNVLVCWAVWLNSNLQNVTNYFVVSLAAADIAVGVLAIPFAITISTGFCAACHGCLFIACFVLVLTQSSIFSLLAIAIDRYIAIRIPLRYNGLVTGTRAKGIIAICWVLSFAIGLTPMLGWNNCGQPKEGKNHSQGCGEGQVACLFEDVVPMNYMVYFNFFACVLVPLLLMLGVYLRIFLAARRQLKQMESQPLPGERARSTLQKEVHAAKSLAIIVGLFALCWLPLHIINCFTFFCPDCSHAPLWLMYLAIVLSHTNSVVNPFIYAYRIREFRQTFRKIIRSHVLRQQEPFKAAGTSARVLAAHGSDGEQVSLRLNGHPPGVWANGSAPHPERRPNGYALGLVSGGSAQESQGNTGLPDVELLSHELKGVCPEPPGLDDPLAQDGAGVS
inhibition [1] [%],inhibition [2] [%],inhibition [3] [%],inhibition [4] [%],inhibition ([1]; filed as antagonist) [%],Compound
12,2,10,6,,CC1=C(C(=O)OC(C)C)[C@H](c2ccco2)NC(=S)N1
19,3,5,21,,CCOC(=O)C1=C(C)NC(=O)N[C@H]1c1ccsc1
26,54,44,20,,CC1=C(C(=O)OC(C)(C)C)C(c2ccco2)NC(=O)N1C (racemic)
9,9,3,1,,CC1=C(C(=O)OC(C)(C)C)C(c2ccco2)NC(=S)N1 (racemic)
38,7,26,10,,CC1=C(C(=O)OC(C)(C)C)C(c2cccs2)NC(=O)N1 (racemic)
24,22,18,12,,CC1=C(C(=O)OC(C)(C)C)C(c2cccs2)NC(=O)N1C (racemic)
26,22,22,7,,CC1=C(C(=O)OC(C)(C)C)C(c2cccs2)NC(=S)N1 (racemic)
16,12,21,16,,CC1=C(C(=O)OC(C)(C)C)C(c2ccoc2)NC(=O)N1C (racemic)
,1,15,5,47,CC1=C(C(=O)OC(C)(C)C)C(c2ccsc2)NC(=O)N1 (racemic)
26,16,16,22,,CC1=C(C(=O)OC(C)(C)C)C(c2ccsc2)NC(=S)N1 (racemic)
,,,37,,CC1=C(C(=O)OC(C)C)C(c2ccco2)NC(=O)N1C (racemic)
,17,,,,CC1=C(C(=O)OC(C)C)C(c2cccs2)NC(=O)N1C (racemic)
37,,,,,CC1=C(C(=O)OC(C)C)C(c2ccoc2)NC(=O)N1C (racemic)
,,35,22,51,CC1=C(C(=O)OC(C)C)C(c2ccsc2)NC(=O)N1C (racemic)
4,23,13,3,,CC1=C(C(=O)OCC(C)C)C(c2ccco2)NC(=O)N1C (racemic)
18,10,7,30,,CC1=C(C(=O)OCC(C)C)C(c2ccco2)NC(=S)N1 (racemic)
2,5,9,1,,CC1=C(C(=O)OCC(C)C)C(c2cccs2)NC(=O)N1C (racemic)
12,4,1,2,,CC1=C(C(=O)OCC(C)C)C(c2cccs2)NC(S)=N1 (racemic)
1,16,4,4,,CC1=C(C(=O)OCC(C)C)C(c2ccoc2)NC(=O)N1C (racemic)
1,1,12,35,,CC1=C(C(=O)OCC(C)C)C(c2ccoc2)NC(=S)N1 (racemic)
15,2,8,1,,CC1=C(C(=O)OCC(C)C)C(c2ccsc2)NC(=S)N1 (racemic)
,4,32,12,41,CC1=C(C(=O)OCc2ccccc2)C(c2ccco2)NC(=S)N1 (racemic)
,18,50,3,50,CC1=C(C(=O)OCc2ccccc2)C(c2cccs2)NC(=O)N1C (racemic)
,24,34,63,45,CC1=C(C(=O)OCc2ccccc2)C(c2cccs2)NC(=S)N1 (racemic)
,25,51,37,49,CC1=C(C(=O)OCc2ccccc2)C(c2ccoc2)NC(=O)N1C (racemic)

inhibition [1] [%],inhibition [2] [%],inhibition [3] [%],inhibition [4] [%],inhibition ([1]; filed as antagonist) [%],Compound
36,20,25,16,,CC1=C(C(=O)OCc2ccccc2)C(c2ccoc2)NC(=S)N1 (racemic)
,25,57,21,44,CC1=C(C(=O)OCc2ccccc2)C(c2ccsc2)NC(=O)N1 (racemic)
10,2,3,16,,CC1=C(C(=O)OCc2ccccc2)C(c2ccsc2)NC(=S)N1 (racemic)
23,8,3,2,,CCCOC(=O)C1=C(C)N(C)C(=O)NC1c1ccco1 (racemic)
1,4,9,1,,CCCOC(=O)C1=C(C)N(C)C(=O)NC1c1cccs1 (racemic)
2,16,1,1,,CCCOC(=O)C1=C(C)N(C)C(=O)NC1c1ccoc1 (racemic)
,3,,,,CCCOC(=O)C1=C(C)NC(=O)NC1c1ccco1 (racemic)
,1,1,2,46,CCCOC(=O)C1=C(C)NC(=S)NC1c1ccco1 (racemic)
3,10,7,1,,CCCOC(=O)C1=C(C)NC(=S)NC1c1cccs1 (racemic)
,3,4,2,45,CCCOC(=O)C1=C(C)NC(=S)NC1c1ccoc1 (racemic)
26,1,5,1,,CCCOC(=O)C1=C(C)NC(=S)NC1c1ccsc1 (racemic)
,,,1,,CCOC(=O)C1=C(C)N(C)C(=O)NC1c1ccco1 (racemic)
,2,1,1,,CCOC(=O)C1=C(C)N(C)C(=O)NC1c1cccs1 (racemic)
,,32,23,53,CCOC(=O)C1=C(C)N(C)C(=O)NC1c1ccsc1 (racemic)
,,,,41,CCOC(=O)C1=C(C)NC(=O)NC1c1cccs1 (racemic)
31,9,45,1,,COC(=O)C1=C(C)N(C)C(=O)NC1c1ccco1 (racemic)
17,15,30,49,,COC(=O)C1=C(C)N(C)C(=O)NC1c1cccs1 (racemic)
7,7,15,5,,COC(=O)C1=C(C)N(C)C(=O)NC1c1ccoc1 (racemic)
19,3,6,1,,COC(=O)C1=C(C)NC(=O)NC1c1cccs1 (racemic)
,2,8,3,42,COC(=O)C1=C(C)NC(=O)NC1c1ccoc1 (racemic)
36,3,7,2,,COC(=O)C1=C(C)NC(=O)NC1c1ccsc1 (racemic)
10,1,1,1,,COC(=O)C1=C(C)NC(=S)NC1c1cccs1 (racemic)
,3,25,1,48,COC(=O)C1=C(C)NC(=S)NC1c1ccoc1 (racemic)
38,3,3,1,,COC(=O)C1=C(C)NC(=S)NC1c1ccsc1 (racemic)
